# According to PubChem BioAssay AID602146 (NMMLSC, 2011):
# Test system: SCC-12F cells, EGF-induced EGFR degradation, Western blot
# Experiment: EGFR lysosomal turnover delay in cells – SCC-12F cells, Western blot, mechanism study for Ras-related GTPase inhibitor project (AID 602146)
# Conditions: at 100 µM, stronger effect = higher value; for EGFR remaining fraction at 60 min: measured here: 60 min time point
# Method in brief: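 also added = EGF stimulation at 20 nM after compound pretreatment | times = 2 h pretreatment, 0–2 h EGF exposure | measured by = EGFR Western blot | read-out = EGFR fraction versus time zero, compared with DMSO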
SMILES,EGFR remaining fraction at 120 min,EGFR remaining fraction at 60 min
CC1(C)Cc2c(sc(NC(=S)NC(=O)c3ccc(F)cc3)c2C(=O)O)CO1,0.241,0.561
COc1cccc(C(=O)NC(=S)Nc2sc3c(c2C(=O)O)CC(C)(C)OC3)c1,1.24,0.651
CC1(C)Cc2c(sc(NC(=S)NC(=O)c3ccc(Br)cc3)c2C(=O)O)CO1,0.643,0.696
